MT1-MMP act inh: blockers of MT1-MMP proenzyme processing, primary screen, HT1080 RFP-PRO-GFP cells, GFP/RFP fluorescence. Matrix metalloproteinase-14 (Homo sapiens), P50281. GFP/RFP ratio fluorescence, overnight; percent of plate control window, DMSO zero. GFP/RFP ratio change, % at 20 µM. 360,000 compounds, 0.061% hits. AID 651647, 2012;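 active means GFP/RFP ratio change of at least 30% with cell ATP level not reduced by more than half and red fluorescence within 50% of control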
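system = RFP-PRO-GFP reporter HT1080 cells | dosing = 20 µM single dose, 1% DMSO | timing = overnight cell settling, then overnight compound exposure, 37 °C, 5% CO2 | read-out basis = GFP/RFP fluorescence ratio | controls = DMSO and RFP-L50D-GFP cell wells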
TAG inh: inhibitors of triacylglycerol accumulation, primary screen, cell-based, uHTS, fluorescence, H9c2; inhibition, % at 12.5 µM; H9c2 cells, Nile Red lipid (TAG) fluorescence; cells loaded with 200 µM oleic acid; AID 651582, 2012; 230,000 compounds, 0.66% hits;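 active means pattern-corrected inhibition of lipid staining of at least 50% with the nuclear-stain viability signal not falling by more than 50%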;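 further: 0% = DMSO wells and 100% = triacsin C control wells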
Efflux pump inh: inhibitors of Candida efflux pumps in yeast, primary screen, S. cerevisiae, Nile Red, multiplex | S. cerevisiae Candida pump triplex | inhibition, % at 10 µM | 330,000 compounds, 0.44% hits;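 active means plate passing quality check with inhibition over a set limit, or well fluorescence over plate mean plus 4 SD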;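 further: Nile Red retained in pooled yeast measured as flow cytometry median fluorescence; 0% = buffer negative control and 100% = Enniatin B positive control; higher means more Nile Red kept so more efflux inhibition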
sPLA2-III inh: human group III sPLA2 inhibitors, primary screen, biochemical, QFRET, BODIPY PC-A2 liposome substrate | QFRET BODIPY PC-A2 liposome hydrolysis, fluorescence | inhibition, % at 12.2 µM | 370,000 compounds, 0.56% hits | AID 743126, 2013;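 active means inhibition above mean plus 3 SD of compounds lying within the high and low control bounds, cut at about 19% in these data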;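 further: 0% = median of test compound wells and 100% = no enzyme DMSO wells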
Target sequence (Q9NZ20 whole entry, looked up): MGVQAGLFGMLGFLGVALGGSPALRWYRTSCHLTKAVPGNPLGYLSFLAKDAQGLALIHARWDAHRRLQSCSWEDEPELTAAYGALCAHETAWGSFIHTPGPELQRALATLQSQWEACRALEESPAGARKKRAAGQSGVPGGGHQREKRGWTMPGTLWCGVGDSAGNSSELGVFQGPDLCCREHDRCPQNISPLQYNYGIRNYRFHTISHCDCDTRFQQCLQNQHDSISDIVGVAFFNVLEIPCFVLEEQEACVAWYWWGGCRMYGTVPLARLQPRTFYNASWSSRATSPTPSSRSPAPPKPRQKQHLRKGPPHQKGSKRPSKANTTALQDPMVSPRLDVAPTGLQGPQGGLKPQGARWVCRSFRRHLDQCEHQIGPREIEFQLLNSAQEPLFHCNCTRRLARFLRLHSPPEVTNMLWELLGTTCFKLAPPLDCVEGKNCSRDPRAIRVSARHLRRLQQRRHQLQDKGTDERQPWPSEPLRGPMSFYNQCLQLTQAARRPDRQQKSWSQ
Cmpd fluor yeast: compound fluorescence in yeast efflux pump counter-screen | shares compounds with Efflux pump inh | S. cerevisiae AD/pABC3, flow cytometry | fluorescence ratio to DMSO, % at 10 µM | 1,700 compounds, 4% hits;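 active means fluorescence ratio to DMSO above its plate's cutoff, the plate mean ratio plus 5 SD, cut at about 210% in these data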;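 further: unstained yeast with no Nile Red so the signal is compound autofluorescence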
Mdr1 pump inh: inhibitors of Candida albicans Mdr1 efflux, confirmation, flow cytometry, singleplex, Cherry Pick1 set. shares compounds with Efflux pump inh. S. cerevisiae AD/CaMDR1, Nile Red efflux. inhibition, % at 10 µM. 1,700 compounds, 1% hits. AID 588518, 2011; in the data active means inhibition above about 26%;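 further: 0% = DMSO vehicle and 100% = reference inhibitor; higher means more Nile Red retained so more efflux inhibition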
Cdr2 pump inh: inhibitors of Candida albicans Cdr2 efflux pump, confirmation, S. cerevisiae AD/CaCDR2, flow cytometry, cherry pick 1, singleplex. shares compounds with Efflux pump inh. Nile Red retention. Nile Red retention ratio vs DMSO, % at 10 µM. 1,700 compounds, 4% hits. AID 588520, 2011; in the data active means Nile Red retention ratio vs DMSO above about 190%;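 further: higher ratio means more blocking of Cdr2 efflux of the dye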
CaCdr1 efflux inh: inhibitors of Candida albicans Cdr1 efflux pump, confirmation, S. cerevisiae AD/CaCDR1, flow cytometry, cherry pick 1, singleplex; shares compounds with Efflux pump inh; Nile Red efflux; inhibition, % at 10 µM; 1,700 compounds, 1% hits; AID 588522, 2011;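 active means inhibition above the screen-wide mean plus twice its standard deviation, cut at about 32% in these data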
An asterisk follows results filed as active; . = no result given; + = active, no number. Shown are actives, neighbours in structure and some others; about 1.3% of the full set was active somewhere.

SMILES	MT1-MMP act inh	TAG inh	Efflux pump inh	sPLA2-III inh	Cmpd fluor yeast	Mdr1 pump inh	Cdr2 pump inh	CaCdr1 efflux inh
CC1(c2ccccc2)CC(C)(C)N2C(=O)Cc3cccc1c32 (configuration not stated)	1	-6	0	-14	.	.	.	.
O=S(=O)(c1cccc2cccnc12)N1CCN(c2ccccc2)CC1	-1	.	17*	2	110	0	102	0
CC1(C(=O)NCc2ccc(F)c(F)c2)Cc2c(-c3cccc(C(N)=O)c3)ccnc2O1 (configuration not stated)	-3	18	.	2	.	.	.	.
CC(=O)N1c2ccc(S(=O)(=O)N3CCCC3)cc2CC1C(=O)Nc1cc(C)cc(C)c1 (configuration not stated)	2	.	0	-10	.	.	.	.
CCOc1ccccc1-c1nc(C(N)=O)c2[nH]c(=O)n(-c3cccc(C)c3)c2n1	6	.	0.7*	-3	94	1	114	1
CCc1ccccc1NC(=S)N(CCCN1CCOCC1)Cc1cccs1	-3	.	0	18	.	.	.	.
CC(C)c1ccc(OCCCN2CCC(C(O)(c3ccccc3)c3ccccc3)CC2)cc1	.	.	.	-24	.	.	.	.
Cc1ccc(-n2c(C(C)C)nc3oc4ccccc4c(=O)c3c2=O)cc1	2	3	0	7	.	.	.	.
Cc1ccc(S(=O)(=O)Nc2cc(C)c(O)c(Sc3n[nH]c(C)n3)c2)cc1	1	.	0	-55	99	-1	109	0
CCCOc1ccc(C(=O)CCC(=O)OCC(=O)N2CCN(S(=O)(=O)c3ccc(C)cc3C)CC2)cc1	3	11	.	-41	.	.	.	.
CN(Cc1ccc(C(C)(C)C)cc1)C(=O)C1CCN(C(=O)Nc2ccccc2)CC1	-2	37	0	4	.	.	.	.
COc1cc(OC)cc(C(=O)NCC(=O)Nc2ccc(OC)c(Cl)c2)c1	-5	.	1	-4	.	.	.	.
O=C(CN1CCN(S(=O)(=O)c2ccc(Br)cc2)CC1)N/N=C/c1ccccc1C(=O)O	2	.	0	1	.	.	.	.
Cc1cccc(N(C(=O)CCC(=O)Nc2cc(C)on2)C(C(=O)NC2CCCC2)c2cccnc2)c1 (configuration not stated)	0	.	0	1	.	.	.	.
O=C(Nc1c(-c2ccccc2)nc2ncccn12)C1CC1	.	.	.	0	.	.	.	.
CCCc1nn2c(=O)cc(CSCC(=O)Nc3ccc(F)cc3)nc2s1	6	.	1.9*	4	100	0	100	0
C=CCn1cnc2c(c1=O)c1nc3ccccc3nc1n2/N=C/c1cccc(OC)c1	-1	.	.	0	.	.	.	.
S=C(NCCCN1CCOCC1)NCCCN1CCOCC1	0	.	0	-2	.	.	.	.
CCOC(=O)c1ccc(S(=O)(=O)NNS(=O)(=O)c2ccc(C)cc2)cc1	-1	.	2.1*	-2	97	0	101	0
Cc1ccc(C)c(-c2cc(C(=O)Nc3sc(C)c(C)c3C(N)=O)c3ccccc3n2)c1	-5	.	0	0	98	0	104	0
COc1ccc(-c2nc(C)ncc2N=Nc2ccccc2)cc1	1	24	0	5	.	.	.	.
O=Cc1cn(CC(=O)Nc2ccc3c(c2)OCO3)c2ccccc12	-2	-14	1.1*	-2	104	0	109	0
CC(C)(C)OC(=O)N1CCC(N[C@@H](Cc2ccccc2)C(=O)NCC(c2ccccc2)c2ccccc2)(C(=O)NC2CCCCC2)CC1	.	.	.	-1	.	.	.	.
Cc1ccc(S(=O)(=O)Nc2cc(-c3ccccc3)nn2C)cc1	-1	12	0.5*	-15	97	0	98	0
N#CN1CCC(NS(=O)(=O)c2ccc(F)cc2)C1 (configuration not stated)	.	.	.	1	.	.	.	.
SMILES	MT1-MMP act inh	TAG inh	Efflux pump inh	sPLA2-III inh	Cmpd fluor yeast	Mdr1 pump inh	Cdr2 pump inh	CaCdr1 efflux inh
CCN(CC)C(=O)CC[C@H]1CC[C@]2(CCCN(Cc3ccncc3)C2)O1	.	.	.	2	.	.	.	.
O=C(COC(=O)c1ccc(OC(F)F)cc1)NCCC1=CCCCC1	3	-6	0	-7	.	.	.	.
O=C(c1cc(Br)ccc1O)N1CCN(S(=O)(=O)Cc2ccccc2)CC1	0	2	0	-7	.	.	.	.
Cc1cc2ccccc2n1CCNC(=O)C1CCCC1	56	-15	0	-7	.	.	.	.
O=C(CCl)N=c1sccn1Cc1ccccc1Cl	-23	76*	0	-2	.	.	.	.
CC(=O)c1c(COC(=O)c2ccc(C)cc2)nc2ccccc2[n+]1[O-]	1	-16	0	-2	.	.	.	.
O=C(C(Cl)Cl)N1CCN(Cc2ccccc2)CC1	-4	.	16*	-5	98	0	89	0
COc1ccc(C(CCN2CCCCC2)c2c(OC)cc(OC)c3c(-c4ccccc4)cc(=O)oc23)cc1 (configuration not stated)	-1	44	0	-23	.	.	.	.
COc1ccc(/C=c2\s/c(=C/C(=O)c3ccc(C)cc3)[nH]c2=O)cc1OC	-94	.	0	-19	.	.	.	.
C/C(=N\NC(=O)c1ccc(O)cc1)c1ccc2c(c1)Nc1ccccc1S2	2	.	0	3	.	.	.	.
COc1cc(CNn2c(C)n[nH]c2=S)cc(Br)c1OCC(=O)NC(C)(C)C	5	.	0	12	.	.	.	.
COc1cccc(-c2c(C(=O)N/N=C(\C)c3ccc(Cl)s3)nnn2-c2nonc2N)c1	-2	.	4.6*	-11	104	0	93	0
C[C@@]12C(=O)Nc3ccccc3C(=O)N1[C@H]1c3cc(Cl)ccc3OC[C@@H]1[C@@H]2c1ccccc1	-9	19	0	7	98	0	96	0
O=C1C(Cc2cccc([N+](=O)[O-])c2)SC(=Nc2ccccc2)N1c1ccccc1 (configuration not stated)	-5	.	13*	-9	120	1	110	0

Compound activity (PubChem BioAssay)
